Measurements as given in ChEMBL document CHEMBL1122186, “Synthesis and spasmolytic activities of 2-(1,2-benzisoxazol-3-yl)-3-[[omega-(dialkylamino)alkoxy]phenyl]acrylonitriles” (1982).

How the values were obtained:
Type in all cases: functional
Mus musculus [1] = species: Mus musculus
Cavia porcellus [2] = species: Cavia porcellus; assay: (§1) Inhibitory effect on the response of isolated ileum to acetylcholine (anti-ACh activity) in guinea pig was determined
How it was run: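 Ileum contraction to acetylcholine (1.1 × 10^-4 mM), with compound added 2 min before the agonist. Three concentrations per compound, percent inhibition averaged over four experiments. ID50 is derived graphically.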

Mus musculus [3] = assay: Percent inhibition of the charcoal meal transfer in mice(100 mg/kg) was determined
How it was run: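 Male ddN mice (20–25 g) are fasted 18 h and dosed orally. Charcoal meal (5% charcoal in 10% tragacanth) is given orally 20 min later, and mice are killed after 30 min. Charcoal travel is expressed as % of small-intestine length (pylorus to caecum). The group mean (n=7) is compared with the vehicle group (n=7) as percent change.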

Cavia porcellus [4] = species: Cavia porcellus; assay: as §1; remark: listed apart in the source
How it was run: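 Isolated ileum contracted with acetylcholine (1.1 × 10^-4 mM). Test compound added 2 min before the agonist. Each compound was tested at three concentrations, with percent inhibition of the contraction as the mean of four experiments. ID50, the concentration giving 50% inhibition, was read off by the usual graphic method.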

SMILES | Inhibition (Mus musculus [1]) | also measured
Br.N#C/C(=C\c1ccccc1OCCN1CCCCCC1)c1noc2ccccc12 | 27% | 
Cl.N#C/C(=C\c1ccccc1OCCCCN1CCOCC1)c1noc2ccccc12 | 22% | 
Cl.N#C/C(=C\c1ccccc1OCCCN1CCOCC1)c1noc2ccccc12 | 46% | 
Cl.N#C/C(=C\c1cccc(OCCN2CCOCC2)c1)c1noc2ccccc12 | 32% | 
Cl.N#C/C(=C\c1ccccc1OCCN1CCCC1)c1noc2ccccc12 | 22% | 
CCN(CC)CCOc1ccccc1/C=C(\C#N)c1noc2ccccc12.Cl | 20% | 
Cl.N#C/C(=C\c1ccccc1OCCN1CCOCC1)c1noc2ccc(O)cc12 | 4% | 
Cl.N#C/C(=C\c1ccc(OCCCN2CCCCC2)cc1)c1noc2ccccc12.O | 19% | 
COc1ccc2onc(/C(C#N)=C/c3ccccc3OCCN3CCOCC3)c2c1.Cl | 48% | ID50 (Cavia porcellus [2]): 32 µM
COc1ccc2onc(/C(C#N)=C/c3ccccc3OCCN3CCCC3)c2c1.Cl.O | 33% | 
COc1ccc2onc(/C(C#N)=C/c3ccccc3OCCN3CCCCC3)c2c1.Cl.O |  | ID50 (Cavia porcellus [2]): 25 µM; Inhibition (Mus musculus [3]): 51%
Cl.N#C/C(=C\c1ccccc1OCCN1CCCCC1)c1noc2ccc(O)cc12 | 39% | 
CCN(CC)CCOc1ccccc1/C=C(\C#N)c1noc2ccc(O)cc12.Cl | 14% | 
Cl.N#C/C(=C\c1ccccc1OCCCN1CCCCCC1)c1noc2ccccc12 | 21% | 
CN(C)CCCOc1ccccc1/C=C(\C#N)c1noc2ccccc12.Cl | 9% | 
CN(C)CCOc1ccccc1/C=C(\C#N)c1noc2ccccc12.Cl.O | 37% | ID50 (Cavia porcellus [2]): 16 µM
Cl.N#C/C(=C\c1ccccc1OCCN1CCCCC1)c1noc2ccccc12.O | 45% | ID50 (Cavia porcellus [2]): 8.7 µM
Cl.N#C/C(=C\c1ccccc1OCCN1CCOCC1)c1noc2ccccc12.O | 55% | ID50 (Cavia porcellus [2]): 22 µM
Cl.N#C/C(=C\c1ccccc1OCCN1CCOCC1)c1noc2ccc(Cl)cc12.O | 11% | 
Cl.N#C/C(=C\c1ccccc1OCCN1CCCCC1)c1noc2ccc(Cl)cc12.O | 37% | 
Cl.N#C/C(=C\c1ccccc1OCCN1CCCC1)c1noc2ccc(Cl)cc12 | 19% | 
CN(C)CCOc1ccccc1/C=C(\C#N)c1noc2ccc(Cl)cc12.Cl | 11% | 
C[N+]1(CCOc2ccccc2/C=C(\C#N)c2noc3ccccc23)CCOCC1.[I-] | 12% | 
CN1[C@@H]2CC[C@H]1C[C@@H](OC(=O)C(CO)c1ccccc1)C2.O=S(=O)(O)O (stereo not given in full) [ATROPINE SULFATE] | 27% | ID50 (Cavia porcellus [2]): 0.0072 µM
CCCC[N+]1(C)[C@@H]2C[C@@H](OC(=O)[C@H](CO)c3ccccc3)C[C@H]1[C@@H]1O[C@@H]12.[Br-] (stereo not given in full) [BUTYLSCOPOLAMINE BROMIDE] | 19% | ID50 (Cavia porcellus [2]): 0.075 µM
CN1CC[C@]23c4c5ccc(O)c4O[C@H]2[C@@H](O)C=C[C@H]3[C@H]1C5.Cl [MORPHINE HYDROCHLORIDE] | 64% | ID50 (Cavia porcellus [4]): 5.3 µM
COc1ccc(Cc2nccc3cc(OC)c(OC)cc23)cc1OC.Cl [PAPAVERINE HYDROCHLORIDE] | 1% | 
